Data reported in paper PMC8604211 (Clinical and Translational Science, 2021).
Values joined by “and” are separate entries in the source; they are usually repeats but may differ in a detail not shown here. Equal entries are not always repeated. Where two headings read alike, the source gives them in different places.

How the values were obtained:
[1] = target: P-gp (Homo sapiens, UniProt P08183); assay: P-gp bidirectional transport assay in human Caco-2 cell monolayers; assay type: in vitro ADME; conditions: Caco-2, pH 7.4
[2] = Rat ADME study with [14C]milademetan; assay type: in vivo; conditions: single oral [14C]milademetan 30 mg/kg
[3] = Clinical DDI study U107; assay type: in vivo, human
[4] = Milademetan PBPK model; parameters: species or system human
In short: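 Minimal PBPK model with one adjusting compartment and ADAM absorption that includes intestinal P-gp; renal and biliary clearance set to zero. Vss, kin, kout, Vsac and oral clearance fitted to healthy-subject plasma data after a single fasted 100 mg oral dose.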

[5] = Clinical food effect study; assay type: in vivo, human; conditions: high-calorie, high-fat meal vs fasted state; unpublished in-house data
[6] = target: T1, CYP3A4 (Homo sapiens, UniProt P08684); assay: CYP3A inhibition; assay type: in vitro ADME; conditions: pooled human hepatic microsomes, probe midazolam
Target sequence in this assay (P08684 2-503): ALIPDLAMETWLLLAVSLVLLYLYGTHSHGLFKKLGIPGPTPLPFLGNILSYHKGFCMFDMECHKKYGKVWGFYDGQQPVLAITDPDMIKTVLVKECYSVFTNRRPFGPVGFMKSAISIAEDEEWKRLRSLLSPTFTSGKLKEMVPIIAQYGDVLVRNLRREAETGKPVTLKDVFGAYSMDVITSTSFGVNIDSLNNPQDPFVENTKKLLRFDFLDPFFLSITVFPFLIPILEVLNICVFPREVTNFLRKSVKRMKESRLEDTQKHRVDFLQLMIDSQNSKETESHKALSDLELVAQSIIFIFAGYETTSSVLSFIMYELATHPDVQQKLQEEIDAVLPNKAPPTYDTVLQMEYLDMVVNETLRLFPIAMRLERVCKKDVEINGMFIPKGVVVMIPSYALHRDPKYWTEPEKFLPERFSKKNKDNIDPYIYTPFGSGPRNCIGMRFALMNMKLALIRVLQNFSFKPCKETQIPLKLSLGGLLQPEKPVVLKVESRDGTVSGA

[7] = Plasma protein unbound fraction measured in vitro; assay type: in vitro ADME
[8] = ref NCT01877382, cited from earlier work; for maximum tolerated dose: advanced solid tumors or lymphomas
[9] = target: CYP3A5 (Homo sapiens, UniProt P20815); assay: Incubation of [14C]milademetan with recombinant human CYP3A5; assay type: in vitro ADME; conditions: [14C]milademetan 1 µM, 60 min, unpublished in-house data
[10] = target: T1, CYP3A4; assay: Incubation of [14C]milademetan with recombinant human CYP3A4; assay type: in vitro ADME; conditions: [14C]milademetan 1 µM, 60 min, unpublished in-house data
Target sequence in this assay (P08684 whole entry): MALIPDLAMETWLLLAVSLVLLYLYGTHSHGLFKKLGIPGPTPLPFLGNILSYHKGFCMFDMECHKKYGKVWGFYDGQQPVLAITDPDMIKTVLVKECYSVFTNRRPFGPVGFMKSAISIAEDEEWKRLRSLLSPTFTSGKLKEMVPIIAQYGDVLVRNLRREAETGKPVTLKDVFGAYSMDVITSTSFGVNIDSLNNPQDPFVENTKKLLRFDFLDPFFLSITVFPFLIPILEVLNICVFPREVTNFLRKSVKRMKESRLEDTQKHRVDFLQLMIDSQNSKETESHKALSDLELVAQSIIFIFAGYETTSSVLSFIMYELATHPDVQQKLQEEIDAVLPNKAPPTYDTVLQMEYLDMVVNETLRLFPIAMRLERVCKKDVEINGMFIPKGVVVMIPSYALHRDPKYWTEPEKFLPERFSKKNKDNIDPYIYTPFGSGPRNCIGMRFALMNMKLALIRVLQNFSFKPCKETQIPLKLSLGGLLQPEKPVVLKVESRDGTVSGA

[11] = bile duct–cannulated rats, up to 48 h
[12] = Optimized by fitting clinical data (U107), milademetan alone, fasted

P-gp, sequence (P08183 whole entry): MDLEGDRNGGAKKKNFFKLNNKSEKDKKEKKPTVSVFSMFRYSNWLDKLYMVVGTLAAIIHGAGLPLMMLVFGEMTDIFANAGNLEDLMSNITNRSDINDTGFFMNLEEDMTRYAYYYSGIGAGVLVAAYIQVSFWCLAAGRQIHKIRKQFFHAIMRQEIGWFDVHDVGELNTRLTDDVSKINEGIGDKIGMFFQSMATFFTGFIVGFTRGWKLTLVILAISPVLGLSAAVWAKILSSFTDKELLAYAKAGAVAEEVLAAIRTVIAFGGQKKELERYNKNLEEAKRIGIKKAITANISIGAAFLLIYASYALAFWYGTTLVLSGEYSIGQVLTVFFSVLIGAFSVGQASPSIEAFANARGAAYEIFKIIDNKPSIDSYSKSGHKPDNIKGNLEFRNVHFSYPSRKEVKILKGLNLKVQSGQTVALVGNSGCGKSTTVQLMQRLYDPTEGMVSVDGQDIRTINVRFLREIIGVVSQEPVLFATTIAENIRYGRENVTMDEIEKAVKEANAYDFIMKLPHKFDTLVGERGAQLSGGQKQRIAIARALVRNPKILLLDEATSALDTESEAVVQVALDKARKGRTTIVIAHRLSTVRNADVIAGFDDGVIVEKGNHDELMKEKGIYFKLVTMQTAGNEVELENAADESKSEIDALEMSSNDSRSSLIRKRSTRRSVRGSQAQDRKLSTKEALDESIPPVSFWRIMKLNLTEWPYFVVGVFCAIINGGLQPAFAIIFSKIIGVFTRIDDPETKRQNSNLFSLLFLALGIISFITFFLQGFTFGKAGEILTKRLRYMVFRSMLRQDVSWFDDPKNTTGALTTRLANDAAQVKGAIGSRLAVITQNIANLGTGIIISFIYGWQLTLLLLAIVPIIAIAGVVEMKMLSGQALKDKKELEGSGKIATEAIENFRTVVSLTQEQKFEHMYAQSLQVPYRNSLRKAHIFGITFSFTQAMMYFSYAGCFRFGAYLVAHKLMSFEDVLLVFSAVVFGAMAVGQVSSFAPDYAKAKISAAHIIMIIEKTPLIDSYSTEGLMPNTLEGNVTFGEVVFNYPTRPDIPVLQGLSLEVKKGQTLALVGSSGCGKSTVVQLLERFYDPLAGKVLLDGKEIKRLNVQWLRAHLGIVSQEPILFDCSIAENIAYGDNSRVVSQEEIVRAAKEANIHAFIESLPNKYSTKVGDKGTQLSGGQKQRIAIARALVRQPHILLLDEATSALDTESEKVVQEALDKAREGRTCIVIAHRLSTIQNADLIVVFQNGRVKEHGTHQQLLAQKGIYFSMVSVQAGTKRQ
CYP3A5, sequence (P20815 whole entry): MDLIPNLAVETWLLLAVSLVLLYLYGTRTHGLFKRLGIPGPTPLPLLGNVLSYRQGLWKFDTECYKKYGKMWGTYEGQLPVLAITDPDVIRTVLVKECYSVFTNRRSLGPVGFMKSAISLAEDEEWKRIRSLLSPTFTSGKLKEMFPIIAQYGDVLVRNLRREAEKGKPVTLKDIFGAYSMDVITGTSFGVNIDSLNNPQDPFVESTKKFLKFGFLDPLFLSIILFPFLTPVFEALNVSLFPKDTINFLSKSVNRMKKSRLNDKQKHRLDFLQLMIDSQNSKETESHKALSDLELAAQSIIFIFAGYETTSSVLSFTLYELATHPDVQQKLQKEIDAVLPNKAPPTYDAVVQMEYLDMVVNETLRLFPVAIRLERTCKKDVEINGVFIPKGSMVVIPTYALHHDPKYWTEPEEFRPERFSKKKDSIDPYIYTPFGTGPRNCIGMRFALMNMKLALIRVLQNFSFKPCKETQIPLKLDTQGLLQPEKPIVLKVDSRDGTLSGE

Structure (SMILES): CC(C)NCC(O)COc1cccc2ccccc12 (stereo not drawn) [Propranolol, reference compound]
- Papp [1]: 43 ×10⁻⁶ cm/s

Structure (SMILES): CC1(C)CCC2(CC1)N[C@@H](C(=O)N[C@@H]1CC[C@@H](C(N)=O)OC1)[C@H](c1ccnc(Cl)c1F)[C@]21C(=O)Nc2cc(Cl)ccc21 [milademetan]
- biliary excretion of radioactivity [2, 11]: 20.4 ± 1.8 % of the dose
- radioactivity recovered in feces [2, 11]: 75.1 ± 3.3 % of the dose
- radioactivity recovered in feces ([2]; noncannulated rats, after 168 hours): 94.2 ± 0.7%
- CL/F ([3]; 100 mg alone, fasted (sequence AB, treatment A), geometric mean (CV%)): 6.8 L/h and 6.80 L/h and 6.80 (33.5) L/h
- CL/F ([3]; 100 mg with itraconazole (treatment B), geometric mean (CV%)): 3.13 L/h and 3.13 (35.4) L/h
- CL/F ([3]; 100 mg with posaconazole (treatment C), geometric mean (CV%)): 2.91 L/h and 2.91 (25.5) L/h
- AUC(0-t) ([3]; human, plasma, oral, 100 mg, AUClast, 100 mg alone, 2 h following a full meal (sequence AC, treatment A), geometric mean (CV%)): 13500 ng·h/mL
- Cmax ([3]; human, plasma, oral, 100 mg, Cmax, 100 mg alone, 2 h following a full meal (sequence AC, treatment A), geometric mean (CV%)): 675 ng/mL
- Tmax ([3]; human, plasma, oral, 100 mg, Tmax, 100 mg alone, 2 h following a full meal (sequence AC, treatment A), median (minimum–maximum)): 3.03 h
- Vd/F ([3]; human, plasma, oral, 100 mg, Vz/F, 100 mg alone, 2 h following a full meal (sequence AC, treatment A), geometric mean (CV%)): 223 L
- half-life ([3]; human, plasma, oral, 100 mg, t1/2, 100 mg alone, 2 h following a full meal (sequence AC, treatment A), arithmetic mean (SD)): 21.3 h
- Vsac (volume of single adjusting compartment) [4, 12]: 0.5 L/kg
- kin (first-order rate constant to single adjusting compartment) [4, 12]: 0.07 h⁻¹
- kout (first-order rate constant from single adjusting compartment) [4, 12]: 0.07 h⁻¹
- CLint,CYP3A4 (CYP3A4-specific intrinsic clearance) ([4]; Optimized by fitting clinical data (U107), milademetan and itraconazole sequence): 0.459 µL/min/pmol of isoform
- oral clearance (CLpo), optimized ([4]; fitted to period one of sequence AB (alone, fasted), U107): 8.5 L/h
- microsomal CLint ([4]; human): 40.2 µL/min/mg
- fmCYP3A4 (fraction metabolized by CYP3A4) ([4]; optimized to recover observed AUCR and CmaxR of sequence AB (itraconazole)): 0.58
- reduction of exposure (AUC) with food [5]: 24%
- KI (inactivation) [6]: 60.5 µM
- Ki [6]: 4.2 µM
- fraction unbound [7]: 0.02
- accumulation at steady-state ([8]; 120 mg q.d. 21/28, after 18–21 days of continuous dosing): 1.8 fold
- dose proportionality of systemic exposure ([8]; dose range 15–340 mg): dose‐proportional increase in systemic drug exposure
- maximum tolerated dose ([8]; q.d. 3/14 × 2 schedule): 260 mg
- maximum tolerated dose ([8]; q.d. 21/28 schedule): 160 mg
- remaining parent [9]: 84 % of the total radioactivity
- remaining parent [10]: 61 % of the total radioactivity
- Papp at 120 min [1]: 17 ×10⁻⁶ cm/s
